Data published in ChEMBL document CHEMBL3232717 (J Med Chem, 2014).

Experiments:
in vivo [1] = settings: beagle, dog, po, 2 mg/kg
[2] = Volume of distribution at steady state in beagle dog at 1 mg/kg, iv and 2 mg/kg, po administered via gavage by LC-MS/MS analysis; format: ADME, organism-based, Canis lupus familiaris; settings: in vivo, read-out: Vdss
Method in brief: (§1)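 Beagle dogs, fasted overnight with water ad libitum and fed 4 h postdose. TFA salt in saline given 1 mg/kg iv via cephalic vein (n = 2) or 2 mg/kg by gastric gavage (n = 2). EDTA blood drawn at 5 min (iv only), 15 and 30 min, and 1, 2, 4, 6, 8, 24, 30, 48 and 72 h. Acetonitrile-precipitated plasma quantified by LC-MS/MS; parameters derived noncompartmentally.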

[3] = Tmax in Sprague-Dawley rat at 1 mg/kg, iv and 2 mg/kg, po administered via gavage by LC-MS/MS analysis; format: ADME, organism-based; settings: in vivo
Method in brief: (§2)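 Male Sprague-Dawley rats, fasted overnight with water ad libitum and fed 4 h after dosing. TFA salt given as a saline solution, either 1 mg/kg iv via femoral-vein cannula (n = 2) or 2 mg/kg po by gavage (n = 3). EDTA blood taken at 5 min (iv only), 15 and 30 min, and 1, 2, 4, 6, 8, 24 and 48 h. Plasma protein-precipitated with acetonitrile and assayed by LC-MS/MS; noncompartmental analysis.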

Rattus norvegicus [4] = assay: Dose normalized AUC in Sprague-Dawley rat at 1 mg/kg, iv and 2 mg/kg, po administered via gavage by LC-MS/MS analysis; format: ADME, organism-based; settings: in vivo
Method in brief: as §2

[5] = Terminal half life in Sprague-Dawley rat at 1 mg/kg, iv and 2 mg/kg, po administered via gavage by LC-MS/MS analysis; format: ADME, organism-based; settings: in vivo, read-out: beta t1/2 (converted)
Method in brief: as §2

in vivo [6] = settings: beagle, dog, plasma, iv, 1 mg/kg
[7] = Plasma clearance in Sprague-Dawley rat at 1 mg/kg, iv and 2 mg/kg, po administered via gavage by LC-MS/MS analysis; format: ADME, organism-based
Method in brief: as §2

[8] = Cmax in beagle dog at 2 mg/kg, po administered via gavage by LC-MS/MS analysis; format: ADME, organism-based, Canis lupus familiaris; parameters: dose 2 mg/kg, route oral; settings: in vivo
Method in brief: as §1

Canis familiaris = assay: Dose normalized AUC in beagle dog at 1 mg/kg, iv and 2 mg/kg, po administered via gavage by LC-MS/MS analysis; format: ADME, organism-based, Canis lupus familiaris; settings: in vivo
Method in brief: as §1

[9] = Oral bioavailability in Sprague-Dawley rat at 2 mg/kg administered via gavage by LC-MS/MS analysis; format: ADME, organism-based; settings: in vivo
Method in brief: as §2

in vivo [10] = settings: beagle, dog
[11] = Cmax in Sprague-Dawley rat at 2 mg/kg, po administered via gavage by LC-MS/MS analysis; format: ADME, organism-based; parameters: dose 2 mg/kg, route oral; settings: in vivo
Method in brief: as §2

[12] = Volume of distribution at steady state in Sprague-Dawley rat at 1 mg/kg, iv and 2 mg/kg, po administered via gavage by LC-MS/MS analysis; format: ADME, organism-based; settings: in vivo, read-out: Vdss
Method in brief: as §2

[13] = Tmax in beagle dog at 1 mg/kg, iv and 2 mg/kg, po administered via gavage by LC-MS/MS analysis; format: ADME, organism-based, Canis lupus familiaris; settings: in vivo
Method in brief: as §1

[14] = target: Voltage-dependent L-type calcium channel subunit alpha-1C (Homo sapiens, UniProt Q13936); assay: Inhibition of Cav1.2 (unknown origin)
Sequence of Voltage-dependent L-type calcium channel subunit alpha-1C (Q13936 whole entry): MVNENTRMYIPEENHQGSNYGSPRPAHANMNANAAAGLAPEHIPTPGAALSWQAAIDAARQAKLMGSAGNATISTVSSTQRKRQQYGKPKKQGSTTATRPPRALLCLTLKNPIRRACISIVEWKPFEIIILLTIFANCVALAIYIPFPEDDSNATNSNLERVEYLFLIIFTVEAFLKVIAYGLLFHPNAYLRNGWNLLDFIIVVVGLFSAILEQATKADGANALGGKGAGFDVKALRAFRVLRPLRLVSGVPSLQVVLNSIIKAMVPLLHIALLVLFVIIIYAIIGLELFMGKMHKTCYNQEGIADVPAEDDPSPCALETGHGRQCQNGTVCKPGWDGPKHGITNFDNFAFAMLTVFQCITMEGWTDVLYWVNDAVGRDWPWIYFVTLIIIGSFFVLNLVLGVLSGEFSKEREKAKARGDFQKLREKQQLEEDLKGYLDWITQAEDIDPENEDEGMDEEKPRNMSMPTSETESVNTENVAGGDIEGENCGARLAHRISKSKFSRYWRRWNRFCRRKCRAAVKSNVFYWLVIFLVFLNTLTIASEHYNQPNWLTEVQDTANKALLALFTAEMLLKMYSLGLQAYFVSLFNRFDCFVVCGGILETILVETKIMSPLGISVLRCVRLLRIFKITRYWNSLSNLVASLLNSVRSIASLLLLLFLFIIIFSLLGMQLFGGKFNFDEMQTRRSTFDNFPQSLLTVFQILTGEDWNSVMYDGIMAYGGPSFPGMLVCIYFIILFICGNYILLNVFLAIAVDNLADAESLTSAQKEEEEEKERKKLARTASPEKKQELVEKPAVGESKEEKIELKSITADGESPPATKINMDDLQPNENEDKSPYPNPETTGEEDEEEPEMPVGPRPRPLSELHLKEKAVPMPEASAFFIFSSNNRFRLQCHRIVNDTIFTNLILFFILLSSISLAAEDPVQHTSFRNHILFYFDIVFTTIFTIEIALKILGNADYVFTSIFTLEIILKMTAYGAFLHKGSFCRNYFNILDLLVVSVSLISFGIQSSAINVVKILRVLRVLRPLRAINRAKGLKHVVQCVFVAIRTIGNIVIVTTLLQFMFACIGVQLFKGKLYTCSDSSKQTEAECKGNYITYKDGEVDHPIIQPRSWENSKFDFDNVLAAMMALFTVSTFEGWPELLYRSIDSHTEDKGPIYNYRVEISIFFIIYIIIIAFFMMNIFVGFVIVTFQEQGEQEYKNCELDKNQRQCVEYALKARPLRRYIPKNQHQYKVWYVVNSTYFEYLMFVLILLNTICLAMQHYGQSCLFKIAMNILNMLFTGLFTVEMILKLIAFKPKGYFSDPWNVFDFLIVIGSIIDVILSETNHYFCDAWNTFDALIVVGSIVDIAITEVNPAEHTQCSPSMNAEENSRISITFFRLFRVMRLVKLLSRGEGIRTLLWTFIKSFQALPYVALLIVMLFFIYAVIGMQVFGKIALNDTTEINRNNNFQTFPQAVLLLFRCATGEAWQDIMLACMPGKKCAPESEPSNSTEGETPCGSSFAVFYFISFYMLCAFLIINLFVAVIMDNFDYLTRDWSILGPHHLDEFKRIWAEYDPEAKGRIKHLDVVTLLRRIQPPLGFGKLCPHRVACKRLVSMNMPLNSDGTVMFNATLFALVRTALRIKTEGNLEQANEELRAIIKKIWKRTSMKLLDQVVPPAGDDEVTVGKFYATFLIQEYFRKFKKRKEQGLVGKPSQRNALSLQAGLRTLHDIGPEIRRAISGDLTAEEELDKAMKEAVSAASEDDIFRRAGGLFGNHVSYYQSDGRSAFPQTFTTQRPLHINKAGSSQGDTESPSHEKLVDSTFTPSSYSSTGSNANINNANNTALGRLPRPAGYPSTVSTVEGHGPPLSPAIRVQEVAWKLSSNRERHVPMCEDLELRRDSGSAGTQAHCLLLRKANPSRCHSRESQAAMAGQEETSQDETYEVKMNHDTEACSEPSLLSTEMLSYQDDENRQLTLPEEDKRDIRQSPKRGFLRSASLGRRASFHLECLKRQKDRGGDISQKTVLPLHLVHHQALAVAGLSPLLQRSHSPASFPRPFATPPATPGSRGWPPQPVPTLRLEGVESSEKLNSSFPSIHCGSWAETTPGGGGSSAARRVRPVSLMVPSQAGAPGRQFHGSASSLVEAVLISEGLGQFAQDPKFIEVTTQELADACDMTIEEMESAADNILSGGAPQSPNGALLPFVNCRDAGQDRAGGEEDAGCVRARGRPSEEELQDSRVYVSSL

Mus musculus [15] = species on record: Mus musculus; assay: animal or person; settings: Plasma, po, read-out: INH
Rattus norvegicus [16] = assay: Toxicity in rat assessed as mortality at 100 mg/kg/day, po for 14 days; format: organism-based; parameters: route oral; settings: in vivo, 336 h
Method in brief: (§3)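 Exploratory 14-day oral safety study in male rats, dosed daily. Endpoints were mortality, physical signs observed over the dosing period, and clinical pathology parameters, including glucose and triglycerides.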

Dipeptidyl peptidase 8 = Dipeptidyl peptidase 8 (Homo sapiens, UniProt Q6V1X1); assay: Inhibition of DPP8 (unknown origin)
Sequence of Dipeptidyl peptidase 8 (Q6V1X1 whole entry): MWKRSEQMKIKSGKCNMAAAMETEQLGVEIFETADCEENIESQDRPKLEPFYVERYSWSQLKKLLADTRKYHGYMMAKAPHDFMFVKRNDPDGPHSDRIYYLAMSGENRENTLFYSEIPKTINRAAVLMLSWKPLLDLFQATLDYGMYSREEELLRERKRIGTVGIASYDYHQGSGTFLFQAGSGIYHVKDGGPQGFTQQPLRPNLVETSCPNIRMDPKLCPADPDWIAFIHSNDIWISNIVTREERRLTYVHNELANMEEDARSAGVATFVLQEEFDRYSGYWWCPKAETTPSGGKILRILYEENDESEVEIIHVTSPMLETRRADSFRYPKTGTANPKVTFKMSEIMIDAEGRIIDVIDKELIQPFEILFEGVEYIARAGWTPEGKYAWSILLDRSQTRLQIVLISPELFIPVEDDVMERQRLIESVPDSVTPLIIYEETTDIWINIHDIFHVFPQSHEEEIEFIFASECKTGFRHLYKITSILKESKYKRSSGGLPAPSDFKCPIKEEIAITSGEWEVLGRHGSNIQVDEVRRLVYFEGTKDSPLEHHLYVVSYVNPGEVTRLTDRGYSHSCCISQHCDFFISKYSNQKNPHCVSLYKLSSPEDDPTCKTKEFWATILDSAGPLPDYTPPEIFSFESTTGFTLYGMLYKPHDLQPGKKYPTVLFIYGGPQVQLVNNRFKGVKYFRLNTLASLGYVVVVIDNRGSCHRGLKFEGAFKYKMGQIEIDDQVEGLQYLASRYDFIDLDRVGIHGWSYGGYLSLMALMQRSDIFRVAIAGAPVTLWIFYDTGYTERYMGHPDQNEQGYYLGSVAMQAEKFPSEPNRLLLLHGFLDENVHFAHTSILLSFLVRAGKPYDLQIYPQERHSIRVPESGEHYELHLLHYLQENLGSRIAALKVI

Rattus norvegicus [17] = assay: Toxicity in rat assessed as decrease in triglyceride level at 100 mg/kg/day, po for 14 days; format: organism-based; parameters: route oral; settings: in vivo, 336 h
Method in brief: as §3

Mus musculus [18] = species on record: Mus musculus; assay: animal or person; settings: Blood, po, 1 h, read-out: INH
Rattus norvegicus [19] = assay: Toxicity in rat assessed as decrease in glucose level at 100 mg/kg/day, po for 14 days; format: organism-based; parameters: route oral; settings: in vivo, 336 h
Method in brief: as §3

Prolyl endopeptidase FAP = target: T1, Prolyl endopeptidase FAP (Homo sapiens, UniProt Q12884); assay: Inhibition of FAP (unknown origin)
T1 sequence (Q12884 whole entry): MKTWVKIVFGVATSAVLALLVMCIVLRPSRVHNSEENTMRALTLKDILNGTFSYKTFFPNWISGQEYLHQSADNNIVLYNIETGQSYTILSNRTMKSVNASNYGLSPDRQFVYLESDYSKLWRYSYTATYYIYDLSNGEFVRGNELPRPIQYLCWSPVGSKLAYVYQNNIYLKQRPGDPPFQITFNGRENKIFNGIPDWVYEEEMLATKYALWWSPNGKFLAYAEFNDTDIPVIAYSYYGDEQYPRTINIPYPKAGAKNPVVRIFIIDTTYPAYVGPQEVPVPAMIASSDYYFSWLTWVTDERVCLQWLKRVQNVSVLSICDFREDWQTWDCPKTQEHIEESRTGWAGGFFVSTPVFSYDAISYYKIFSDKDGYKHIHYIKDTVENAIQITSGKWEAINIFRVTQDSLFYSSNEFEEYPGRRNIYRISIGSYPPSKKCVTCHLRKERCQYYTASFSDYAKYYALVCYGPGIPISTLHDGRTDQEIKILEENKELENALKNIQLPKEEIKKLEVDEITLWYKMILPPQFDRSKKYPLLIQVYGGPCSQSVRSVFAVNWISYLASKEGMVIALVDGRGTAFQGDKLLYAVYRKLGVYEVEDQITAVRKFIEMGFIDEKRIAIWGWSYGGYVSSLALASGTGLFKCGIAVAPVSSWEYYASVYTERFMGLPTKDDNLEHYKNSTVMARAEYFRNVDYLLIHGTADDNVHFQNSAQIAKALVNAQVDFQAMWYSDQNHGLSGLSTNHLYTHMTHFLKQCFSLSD

Dipeptidyl peptidase 9 = Dipeptidyl peptidase 9 (Homo sapiens, UniProt Q86TI2); assay: Inhibition of DPP9 (unknown origin)
Sequence of Dipeptidyl peptidase 9 (Q86TI2 whole entry): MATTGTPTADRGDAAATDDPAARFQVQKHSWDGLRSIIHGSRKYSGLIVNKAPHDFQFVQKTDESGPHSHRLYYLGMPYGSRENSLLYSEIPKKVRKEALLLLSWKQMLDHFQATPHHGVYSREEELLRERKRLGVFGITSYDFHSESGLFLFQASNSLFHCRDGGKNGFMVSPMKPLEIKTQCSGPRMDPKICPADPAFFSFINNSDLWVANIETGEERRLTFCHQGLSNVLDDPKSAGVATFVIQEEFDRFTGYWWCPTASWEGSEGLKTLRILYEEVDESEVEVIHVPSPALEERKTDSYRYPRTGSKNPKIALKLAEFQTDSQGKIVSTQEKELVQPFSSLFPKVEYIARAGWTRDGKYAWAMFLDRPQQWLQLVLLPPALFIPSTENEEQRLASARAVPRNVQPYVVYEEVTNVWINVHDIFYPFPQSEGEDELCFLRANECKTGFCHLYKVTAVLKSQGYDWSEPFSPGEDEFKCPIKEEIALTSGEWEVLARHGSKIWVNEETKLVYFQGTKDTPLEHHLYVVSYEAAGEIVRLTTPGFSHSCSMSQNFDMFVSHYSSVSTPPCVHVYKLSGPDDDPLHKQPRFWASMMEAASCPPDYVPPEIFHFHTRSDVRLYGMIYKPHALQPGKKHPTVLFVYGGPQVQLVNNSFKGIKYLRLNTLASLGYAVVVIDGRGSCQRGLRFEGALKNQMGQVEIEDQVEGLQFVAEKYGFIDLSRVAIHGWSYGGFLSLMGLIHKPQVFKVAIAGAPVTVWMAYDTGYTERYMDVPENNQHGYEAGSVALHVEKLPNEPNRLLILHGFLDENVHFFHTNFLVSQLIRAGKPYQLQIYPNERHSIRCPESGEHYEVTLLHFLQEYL

Dipeptidyl peptidase 4 = Dipeptidyl peptidase 4 (Mus musculus, UniProt P28843); assay: Inhibition of DPP4 in mouse plasma
Sequence of Dipeptidyl peptidase 4 (P28843 whole entry): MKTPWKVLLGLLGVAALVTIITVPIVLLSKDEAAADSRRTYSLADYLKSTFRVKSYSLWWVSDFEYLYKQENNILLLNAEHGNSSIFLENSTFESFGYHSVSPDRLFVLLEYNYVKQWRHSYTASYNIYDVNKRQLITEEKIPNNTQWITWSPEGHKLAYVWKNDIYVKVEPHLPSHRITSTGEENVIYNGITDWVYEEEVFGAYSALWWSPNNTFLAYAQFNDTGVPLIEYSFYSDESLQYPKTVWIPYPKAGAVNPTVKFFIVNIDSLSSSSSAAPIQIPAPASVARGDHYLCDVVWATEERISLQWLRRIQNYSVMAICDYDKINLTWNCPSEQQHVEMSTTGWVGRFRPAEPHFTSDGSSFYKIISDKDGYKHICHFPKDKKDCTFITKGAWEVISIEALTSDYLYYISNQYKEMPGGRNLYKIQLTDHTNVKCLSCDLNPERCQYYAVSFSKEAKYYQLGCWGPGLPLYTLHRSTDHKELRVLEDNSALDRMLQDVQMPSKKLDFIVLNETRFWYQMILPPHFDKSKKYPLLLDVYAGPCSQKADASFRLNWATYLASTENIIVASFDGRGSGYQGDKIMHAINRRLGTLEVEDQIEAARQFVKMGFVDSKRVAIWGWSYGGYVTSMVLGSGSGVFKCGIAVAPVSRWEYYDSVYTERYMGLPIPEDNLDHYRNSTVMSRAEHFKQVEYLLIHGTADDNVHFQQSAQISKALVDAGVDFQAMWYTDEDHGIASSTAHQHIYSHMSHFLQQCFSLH
Method in brief: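 Plasma DPP-4 inhibition measured in 50% mouse plasma; IC50 read-out.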

[20] = Cmax in rat at 100 mg/kg/day, po administered for 14 days; format: ADME, organism-based; parameters: dose 100 mg/kg/day, route oral; settings: in vivo
Method in brief: (§4)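 Exploratory 14-day oral safety study in male rats dosed at 100 mg/kg/day; AUC(0-24h), Cmax and Tmax determined.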

[21] = Ratio of drug level in brain to plasma in human
[22] = Unbound fraction in beagle dog plasma at 1 to 100 uM; format: ADME, cell-free, Canis lupus familiaris
Method in brief: (§5)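 Radiolabelled ([3H]) compound added to plasma at 1, 10 and 100 μM; mean percentage unbound reported for each species.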

Rattus norvegicus [23] = assay: Toxicity in rat assessed as physical signs at 100 mg/kg/day, po for 14 days; format: organism-based; parameters: route oral; settings: in vivo, 336 h
Method in brief: as §3

Mus musculus [24] = species on record: Mus musculus; assay: animal or person; settings: Blood, po, 1 h, read-out: INH; remark: listed apart in the source
Rattus norvegicus [25] = assay: Toxicity in rat assessed as decrease in cholesterol level at 100 mg/kg/day, po for 14 days; format: organism-based; parameters: route oral; settings: in vivo, 336 h
Method in brief: as §3

[26] = AUC (0 to 24 hrs) in rat at 100 mg/kg/day, po administered for 14 days; format: ADME, organism-based; parameters: dose 100 mg/kg/day, time < 24 hr, route oral; settings: plasma
Method in brief: as §4

[27] = target: Voltage-gated L-type calcium channel (Homo sapiens, UniProt Q13936+Q13698+Q01668+O60840); assay: Effect on L-type Ca2+ channel (unknown origin) up to 30 uM
Method in brief: (§6)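 Cardiac ion channel panel run on PatchXpress, testing functional currents (hERG/IKr, INa, ICaL) up to 30 μM. IKr was additionally assessed by nonfunctional MK-499 displacement binding.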

Plasma = assay: Plasma concentration in mouse at 0.3 mg/kg, po; format: ADME, organism-based; parameters: dose 0.3 mg/kg, route oral; settings: in vivo
Method in brief: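 Lean mice dosed orally 1 h before an oral dextrose challenge (OGTT); plasma drug concentration measured alongside plasma DPP-4 activity in the accompanying pharmacodynamic study.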

[28] = Tmax in rat at 100 mg/kg/day, po administered for 14 days; format: ADME, organism-based; parameters: route oral; settings: in vivo
Method in brief: as §4

[29] = Ratio of drug level in brain to plasma in Sprague-Dawley rat
Dipeptidyl peptidase 2 = Dipeptidyl peptidase 2 (Homo sapiens, UniProt Q9UHL4); assay: Inhibition of QPP (unknown origin)
[30] = Unbound fraction in Sprague-Dawley rat plasma at 1 to 100 uM; format: ADME, cell-free
Method in brief: as §5

[31] = Ratio of drug level in brain to plasma in CD-1 mouse
[32] = Inhibition of potassium channel IKr (unknown origin)
Salmonella typhimurium = assay: Genotoxicity in Salmonella typhimurium by Ames mutagenicity test; format: toxicity, organism-based; settings: salmonella enterica subsp. enterica serovar typhimurium
[33] = Unbound fraction in human plasma at 1 to 100 uM; format: ADME, cell-free
Method in brief: as §5

[34] = Unbound fraction in CD-1 mouse plasma at 1 to 100 uM; format: ADME, cell-free
Method in brief: as §5

[35] = target: Sodium channel protein type 5 subunit alpha (Homo sapiens, UniProt Q14524); assay: Inhibition of Nav1.5 (unknown origin)
Method in brief: as §6

[36] = Ratio of drug level in brain to plasma in beagle dog
Prolyl endopeptidase = target: T2, Prolyl endopeptidase (Homo sapiens, UniProt P48147); assay: Inhibition of PEP (unknown origin)
T2 sequence (P48147 whole entry): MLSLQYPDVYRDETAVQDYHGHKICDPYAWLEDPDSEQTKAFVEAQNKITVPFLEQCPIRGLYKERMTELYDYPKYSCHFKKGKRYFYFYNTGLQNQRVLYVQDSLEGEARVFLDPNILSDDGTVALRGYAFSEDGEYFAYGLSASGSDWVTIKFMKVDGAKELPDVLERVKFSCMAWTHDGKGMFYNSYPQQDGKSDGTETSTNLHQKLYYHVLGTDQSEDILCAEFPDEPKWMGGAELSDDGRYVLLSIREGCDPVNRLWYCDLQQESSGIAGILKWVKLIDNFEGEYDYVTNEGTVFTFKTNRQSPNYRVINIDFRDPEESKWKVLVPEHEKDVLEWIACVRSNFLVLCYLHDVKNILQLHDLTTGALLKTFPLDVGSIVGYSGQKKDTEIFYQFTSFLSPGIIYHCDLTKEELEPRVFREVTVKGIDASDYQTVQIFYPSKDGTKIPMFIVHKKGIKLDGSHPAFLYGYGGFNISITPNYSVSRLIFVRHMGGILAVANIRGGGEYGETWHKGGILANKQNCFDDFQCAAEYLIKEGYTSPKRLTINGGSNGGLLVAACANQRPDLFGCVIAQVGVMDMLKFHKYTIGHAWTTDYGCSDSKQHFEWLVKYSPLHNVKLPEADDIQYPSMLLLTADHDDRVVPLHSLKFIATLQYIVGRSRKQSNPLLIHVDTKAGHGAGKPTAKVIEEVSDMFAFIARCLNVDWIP

SMILES: CS(=O)(=O)n1cc2c(n1)CN([C@H]1CO[C@H](c3cc(F)ccc3F)[C@@H](N)C1)C2.O=C(O)C(F)(F)F
- bioavailability (in vivo [1]): 100%
- Vd [2]: 1.3 L/kg
- Tmax [3]: 1 h
- AUC/dose (Rattus norvegicus [4]): 47.8 µM·h/mg/kg
- half-life [5]: 11 h
- clearance (in vivo [6]): 0.054 L/h/kg
- clearance [7]: 0.066 L/h/kg
- Cmax [8]: 5.9 µM
- AUC/dose (Canis familiaris): 54 µM·h/mg/kg
- bioavailability [9]: 100%
- half-life (in vivo [10]): 22 h
- Cmax [11]: 9 µM
- Vd [12]: 0.8 L/kg
- Tmax [13]: 1.3 h

SMILES: CS(=O)(=O)n1cc2c(n1)CN([C@H]1CO[C@H](c3cc(F)ccc3F)[C@@H](N)C1)C2 [OMARIGLIPTIN]
- IC50 [14]: > 30 µM
- inhibition in vivo at 0.3 mg/kg (Mus musculus [15]): 85%
- Activity (Rattus norvegicus [16]): Non-toxic
- IC50 (Dipeptidyl peptidase 8): > 67 µM
- Activity (Rattus norvegicus [17]): Toxic
- inhibition in vivo at 0.01 mg/kg (Mus musculus [18]): 7%
- Activity (Rattus norvegicus [19]): Toxic
- IC50 (Prolyl endopeptidase FAP): > 67 µM
- IC50 (Dipeptidyl peptidase 9): > 67 µM
- IC50 (Dipeptidyl peptidase 4): 0.0439 µM
- Cmax [20]: 371 µM
- Kp [21]: 0.6
- fraction unbound at up to 100 µM [22]: 0.43
- Activity (Rattus norvegicus [23]): Non-toxic
- inhibition in vivo at 0.3 mg/kg (Mus musculus [24]): 51%
- Activity (Rattus norvegicus [25]): Toxic
- AUC at 24 h [26]: 5000 µM·h
- Activity [27]: Not Active
- concentration (Plasma): 0.521 µM
- Tmax [28]: 2 h
- Kp [29]: 0.6
- IC50 (Dipeptidyl peptidase 2): > 67 µM
- fraction unbound at up to 100 µM [30]: 0.15
- Kp [31]: 0.6
- IC50 [32]: > 30 µM
- Activity (Salmonella typhimurium): Non-toxic
- fraction unbound at up to 100 µM [33]: 0.68
- fraction unbound at up to 100 µM [34]: 0.38
- IC50 [35]: > 30 µM
- Kp [36]: 0.6
- IC50 (Prolyl endopeptidase): > 67 µM
